# Screening data deposited in PubChem by several laboratories.
# This is a sample that favours compounds with a hit; in the whole collection about 4.3% have one here.
# MC4R antag cAMP: blocks human MC4R cAMP signaling; MC4R-expressing cells, MTII-stimulated cAMP, LANCE TR-FRET; inhibition, % at 6.5 µM; hit rate 0.48% among 360,000; AID 540295;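 active = inhibition above its plate's cutoff, the mean of tested wells on that plate plus 3 SD, cut at about 29% in these data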;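 note: 0% = Melanotan II alone and 100% = Melanotan II plus saturating MCL0020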
#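 Assay system: human MC4R-expressing U2OS cells; reagent: Melanotan II stimulation of cells; dosing: 6.5 µM single dose; timing: compound 30 min, challenge 1 h, detection 1 h; signal: TR-FRET cAMP assay; replicates: one well per compound, no replicates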
# TAAR1 agonist: human TAAR1 agonism | Q96RJ0 | CHO RD-HGA16 TAAR1, Fluo-8 calcium fluorescence; vehicle wells 0%, saturating PEA agonist 100% | activation, % at 3 µM | hit rate 0.99% among 360,000 | AID 624467;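 active = activation above the mean activation of all test compounds in the run plus 3 SD, cut at about 38% in these data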
#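 System: CHO-derived RD-HGA16 cells with stable Gα16 and human TAAR1 / Times: 17-24 h plating, Fluo-8 75 min 37 °C, 30 min RT / Technique: calcium-sensitive Fluo-8 signal, excitation 470-495, emission 515-575 nm / Measure: % activation relative to PEA EC100 response / Benchmarks: DMSO and PEA EC100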
# TAAR1 antag: antagonists of human TAAR1; Q96RJ0; CHO RD-HGA16 TAAR1, Fluo-8 calcium fluorescence, antagonist; inhibition, % at 3 µM; hit rate 1.5% among 360,000;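 active = inhibition above a per-plate cutoff, the mean inhibition of test compounds on that plate plus 3 SD, cut at about 49% in these data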;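 note: 0% = DMSO plus EC80 beta-PEA response and 100% = DMSO alone without agonist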
#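 Material: RD-HGA16 CHO cells with stable hTAAR1 and Gα16; Dosing: single nominal final test compound concentration of 3 µM; Schedule: seeding 17-24 h prior, 75-min 37 °C, 30-min RT dye loading; Detection: kinetic Fluo-8 calcium fluorescence measurement; Measure: % inhibition from peak post-agonist over basal fluorescence ratio; Benchmarks: vehicle and agonist controls.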
# Beta2AR agonist: activates human beta-2 adrenergic receptor causing internalization; response, % (concentration not given with the values); Am2.2-beta2AR cells, FAP receptor internalization, flow cytometry; hit rate 0.43% among 340,000;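 active = response above a set limit, near 3 SD of response in nonfluorescent compounds, cut at about 42% in these data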
# MC4R barr agon: activates human MC4R beta-arrestin recruitment; P32245; hit rate 0.98% among 360,000; activation, % at 8.9 µM; U2OS MC4R beta-arrestin complementation, luminescence; percent of melanotan II response, DMSO zero;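 active = activation above a per-plate cutoff, the mean activation of sample wells on that plate plus 3 SD, cut at about 8% in these data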
# HTR2A ag: activates the mouse 5-HT2A serotonin receptor. CHO-K1 mHTR2A beta-arrestin complementation, luminescence; percent of 30 µM serotonin response. activation, % at 7.6 µM. hit rate 0.66% among 360,000;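 active = activation above a run cutoff, the mean activation of all tested compounds plus 3 SD, cut at about 14% in these data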;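 note: 0% = plate median of compound wells and 100% = 30 µM serotonin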
# Target sequence (P35363 whole entry, looked up): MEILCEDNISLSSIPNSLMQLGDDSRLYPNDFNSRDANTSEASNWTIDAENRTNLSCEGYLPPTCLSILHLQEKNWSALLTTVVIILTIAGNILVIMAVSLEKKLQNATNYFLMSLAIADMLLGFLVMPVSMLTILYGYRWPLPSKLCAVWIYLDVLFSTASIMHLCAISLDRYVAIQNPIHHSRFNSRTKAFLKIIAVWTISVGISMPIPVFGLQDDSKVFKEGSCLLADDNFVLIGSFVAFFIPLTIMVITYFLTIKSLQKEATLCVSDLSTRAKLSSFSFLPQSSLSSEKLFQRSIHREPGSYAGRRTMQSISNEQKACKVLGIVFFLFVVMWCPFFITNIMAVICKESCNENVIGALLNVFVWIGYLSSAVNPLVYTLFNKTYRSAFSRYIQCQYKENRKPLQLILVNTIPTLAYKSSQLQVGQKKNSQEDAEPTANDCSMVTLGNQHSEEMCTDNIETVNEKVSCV
# * marks the source's active call; other numbers are inactive results; / = no result given.
SMILES,MC4R antag cAMP,TAAR1 agonist,TAAR1 antag,Beta2AR agonist,MC4R barr agon,HTR2A ag
CC(Sc1n[nH]c(-c2cccs2)n1)C(=O)N1CCCC1 (configuration not stated),2,3,2,-7,0,-1
COc1ccc(C(=O)N/C(=C\c2cn(S(=O)(=O)N(C)C)c3ccccc23)C(=O)NCCN2CCOCC2)cc1OC,3,0,-2,7,-4,1
C[C@@]12C(=O)OC(=O)[C@]1(C)C1CCC2O1,12,1,-13,81*,-1,-5
CC(=O)Nc1cccc(NC(=O)Nc2ccc(C(C)=O)cc2)c1,13,5,0,2,0,-2
C=CCOc1ccc(/C=C2/C(=O)ON=C2C)cc1OC,-8,38*,18,12,-1,3
CCOc1ccccc1OCC(=O)Nc1cccc(S(=O)(=O)N2CCCCCC2)c1,4,4,58*,19,-1,-7
COc1cc(-c2coc3c(C(=O)NCc4ccc(N(C)C)cc4)cccc23)ccc1O,18,0,20,/,1,5
CC(=O)Nc1nnc(SCC(=O)Nc2ccc3c(c2)OCCO3)s1,-3,3,-11,-4,-1,0
CCCCNc1c(-c2ccc(OC)c(SC3CCCCC3)c2)nc2ccc(C)cn12,14,26,85*,76*,0,11
CCc1cc(C(=O)N2CCN(c3ccccn3)CC2)sc1C,3,5,-8,1,-4,-4
Cc1ccc(NC(=O)C(=O)NCCOc2ccc(Cl)cc2)c(C)c1,-2,10,8,-6,8.8*,6
Cc1nc2c(Br)cc(Br)cc2cc1O,-3,13,0,57*,0,7
CCOc1ccccc1C1C2C(=O)N(c3ccccc3)C(=O)C2ON1c1ccccc1 (configuration not stated),14,16,50*,2,2,4
Cc1cc(C(=O)N[C@H](c2ccccc2)[C@@]2(C)C[C@@H]2[C@@H](C)C(=O)Nc2ccc3ccccc3c2)no1,15,21,53*,3,0,-2
N#CC(C#N)=Cc1cn(-c2ncc(C(F)(F)F)cc2Cl)c2ccccc12,4,1,-2,66*,-3,-3
O=C(Nc1ccc(Oc2ccccc2)cc1)c1csc([C@@H]2O[C@H](CO)[C@@H](O)[C@H]2O)n1,7,8,59*,/,-2,3
CCCNC(=O)C1(C)CCN(C(=O)COc2ccc(C(C)(C)C)cc2)C1 (configuration not stated),9,2,11,/,-1,10
COc1ccccc1C(CC(=O)c1ccccc1)C(=O)c1ccccc1 (configuration not stated),/,6,73*,/,/,0
COC(=O)C1=C(C)N(Cc2ccccc2C(F)(F)F)C(=NCc2ccccc2)NC1c1ccc(Cl)cc1 (configuration not stated),/,3,5,/,/,/
COc1ccc(/C=C/C=N/NC(=O)COc2ccc(OC)cc2)cc1,-7,4,-3,10,3,1
CN(C)CCN1CCN(C2CN(Cc3cn(Cc4ccc(Cl)cc4)nn3)S(=O)(=O)C2)CC1 (configuration not stated),/,1,-18,/,/,1
CC(C)CCn1cnc2c([nH]c3cccc(Cl)c32)c1=O,-4,16,-9,1,9.4*,2
CCOC(=O)N1CCN(CC(=O)Nc2nccs2)CC1,1,1,4,/,0,-5
CC(=O)Nc1ccc(NC(=O)CN(C)S(=O)(=O)c2ccc3c(c2)CCC(=O)N3)cc1,-2,6,-23,-6,-1,6
COc1ccc(C(=O)Nc2nc3ccccc3c(=O)[nH]2)cc1,5,10,-10,10,-1,-2
SMILES,MC4R antag cAMP,TAAR1 agonist,TAAR1 antag,Beta2AR agonist,MC4R barr agon,HTR2A ag
COc1cccc(C(=O)Nc2ccc3c(cc2=O)[C@@H](NC(C)=O)CCc2cc(OC)c(OC)c(OC)c2-3)c1,2,/,/,-4,-2,16*
CC(OC(=O)CNS(=O)(=O)c1ccc2ccccc2c1)C(=O)N(C)c1ccccc1 (configuration not stated),8,0,-18,0,-4,7
O=C(Nc1cccc([N+](=O)[O-])c1)C1C2CC/C=C\CCC21 (configuration not stated),7,-2,-2,-6,8.9*,2
Cc1nn(CCN)c(C)c1Cl,-1,91*,58*,1,0,9
CC1CN(C(=O)CCC(=O)N2CCOCC2)c2ccccc2O1 (configuration not stated),-1,1,-6,-17,0,-5
COc1ccc(C=C2C=C(C(C)(C)C)C(=O)C(C(C)(C)C)=C2)cc1OC,27,-1,-17,76*,4,-1
O=C(N/N=C/c1ccncc1)c1cccc(NC(=O)c2ccc(Cl)cc2)c1,-7,9,25,0,-2,-3
CC[C@@H](C(=O)[C@@H](C)[C@@H](O)[C@H](C)[C@@H]1O[C@@H]([C@@H](CC)C(=O)O)CC[C@@H]1C)[C@H]1O[C@]2(C=C[C@@H](O)[C@]3(CC[C@@](C)([C@H]4CC[C@](O)(CC)[C@H](C)O4)O3)O2)[C@H](C)C[C@@H]1C,10,-2,-35,40,36*,23*
O=[N+]([O-])c1cc2c(cc1C=Nc1ccccc1)OCO2,1,/,/,14,-1,15*
COC(=O)Nc1nc(-c2cc(Cl)ccc2Cl)cs1,6,2,-15,5,10*,6
OC(CNC1CCCCC1)CON=C1CCSc2c(Cl)cccc21 (configuration not stated),-2,40*,18,/,6,-2
COc1cc(/C=C(\C#N)c2nc3ccccc3[nH]2)c([N+](=O)[O-])cc1OCc1ccccc1,7,9,54*,35,-4,-3
O=c1[nH]c(SCc2ccccc2Cl)nc2c1cnn2-c1ccccc1,-9,1,-28,-2,9.3*,-4
S=c1[nH]nc(-c2cccc(Cl)c2)n1/N=C/c1ccc(-c2ccccc2Br)o1,19,1,-7,14,0,-2
O=C(OCCNc1nc(-c2ccccc2)nc2ccccc12)c1cccnc1,0,8,41,0,-1,2
C=CCN=C1NC(c2ccccc2C(F)(F)F)C(C(=O)OC)=C(C)N1Cc1cccc(C(F)(F)F)c1 (configuration not stated),/,1,-8,/,/,/
